Laboratory results reported in ChEMBL document CHEMBL1158774, “Collagenase inhibitory quinic acid esters from Ipomoea pes-caprae” (J Nat Prod, 2005).

Experiment: Inhibition of collagenase type 5
Procedure, shortened: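 Collagenase type V ([…]) with a 20 µg/mL enzyme solution is preincubated with samples in 4% MeOH at 37 °C for 10 min. Fluorogenic substrate MOCAc-Pro-Leu-Gly-Leu-A2pr(Dnp)-Ala-Arg-NH2 (5 µM solution) is then added. Fluorescence (ex 320, em 405 nm) is read during 1 h at 37 °C. Phosphoramidon is the positive control.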

| SMILES | IC50 [µM] |
| --- | --- |
| O=C(/C=C/c1ccc(O)c(O)c1)O[C@@H]1[C@H](O)C[C@@](O)(C(=O)O)C[C@H]1OC(=O)/C=C/c1ccc(O)c(O)c1 | 37.2 |
| O=C(O)/C=C/c1ccc(O)c(O)c1 [CAFFEIC ACID] | 82.7 |
| O=C(/C=C/c1ccc(O)c(O)c1)O[C@@H]1C[C@](O)(C(=O)O)C[C@@H](OC(=O)/C=C/c2ccc(O)c(O)c2)[C@H]1O | 23.6 |
| COC(=O)[C@]1(O)C[C@@H](O)[C@@H](OC(=O)/C=C/c2ccc(O)c(O)c2)[C@H](OC(=O)/C=C/c2ccc(O)c(O)c2)C1 | 26.6 |
| CC(C)C[C@H](NP(=O)(O)O[C@@H]1O[C@@H](C)[C@H](O)[C@@H](O)[C@H]1O)C(=O)N[C@@H](Cc1c[nH]c2ccccc12)C(=O)O [PHOSPHORAMIDON] | 0.6 |
| O=C(O)[C@]1(O)C[C@@H](O)[C@@H](O)[C@H](O)C1 [QUINIC ACID] | > 500 |
| O=C(/C=C/c1ccc(O)c(O)c1)O[C@@H]1C[C@](O)(C(=O)O)C[C@@H](OC(=O)/C=C/c2ccc(O)c(O)c2)[C@H]1OC(=O)/C=C/c1ccc(O)cc1 | 19.1 |
| COC(=O)[C@@]1(O)C[C@@H](O)[C@H](OC(=O)/C=C/c2ccc(O)c(O)c2)[C@H](OC(=O)/C=C/c2ccc(O)c(O)c2)C1 [3,4-O-TRANS-CAFFEOYLQUINIC ACID METHYL ESTER] | 16.2 |
| O=C(/C=C/c1ccc(O)c(O)c1)O[C@@H]1[C@H](OC(=O)/C=C/c2ccc(O)cc2)C[C@@](OC(=O)/C=C/c2ccc(O)cc2)(C(=O)O)C[C@H]1OC(=O)/C=C/c1ccc(O)c(O)c1 | 14.2 |
| COC(=O)[C@]1(O)C[C@@H](OC(=O)/C=C/c2ccc(O)c(O)c2)[C@@H](O)[C@H](OC(=O)/C=C/c2ccc(O)c(O)c2)C1 | 5.8 |
